Source: PubChem (Broad Institute)
This is a sample that favours compounds with a hit; in the whole collection about 5.8% have one here.
GASC1 inh – inhibitors of GASC-1 (KDM4C) histone demethylase, primary screen, biochemical, single concentration HTS; Lysine-specific demethylase 4C (Homo sapiens), Q9H3R0; GST-KDM4C 2-372, H3K9me3 peptide, LANCE TR-FRET; inhibition, % at 12.5 µM; 96,000 compounds, 0.15% hits;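 active = mean replicate inhibition above about 25%, with at least 55% of replicates also reaching it, limit read from the data, passing the limit was not always enough; inconclusive = only one of those two conditions met; inactive = neither condition met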
Target sequence (Q9H3R0 2-372 limits assumed): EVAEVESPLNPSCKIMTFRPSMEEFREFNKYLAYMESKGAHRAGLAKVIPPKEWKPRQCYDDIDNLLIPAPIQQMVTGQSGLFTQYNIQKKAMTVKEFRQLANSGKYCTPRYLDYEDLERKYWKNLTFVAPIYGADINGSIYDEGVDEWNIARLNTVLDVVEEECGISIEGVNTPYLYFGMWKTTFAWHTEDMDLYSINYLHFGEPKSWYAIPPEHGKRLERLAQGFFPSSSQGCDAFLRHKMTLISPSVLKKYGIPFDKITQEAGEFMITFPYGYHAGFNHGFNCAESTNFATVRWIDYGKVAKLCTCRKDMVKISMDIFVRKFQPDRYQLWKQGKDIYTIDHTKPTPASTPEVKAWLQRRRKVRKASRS
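Test system – GST-tagged GASC-1 (JMJD2C) catalytic fragment, aa 2-372 · Medium – HEPES buffer, pH 7.5, plus ascorbate · Reagent – H3K9me3 peptide with Fe(II)/2OG · Compound – one test concentration per compound · Timing – 30 min reaction, 60 min detection, RT · Technique – TR-FRET with Eu antibody and ULight streptavidin, EDTA stop · Read-out basis – inhibition from TR-FRET ratio decrease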
T cruzi growth-1 – T. cruzi intracellular proliferation inhibitors, primary screen, cell-based, beta-gal Tulahuen parasites, NIH3T3 host, luminescence; AID 624255, 2012; T. cruzi beta-gal in NIH3T3, GalScreen luminescence, 90 h; 77,000 compounds, 5.9% hits; inhibition, % at 8.34 µM;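 active = mean inhibition above about 93%, with at least 55% of replicates each passing it, limit read from the data, passing the limit was not always enough; inconclusive = only one of those two conditions holds; inactive = neither condition holds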
IDH1 R132H inh – inhibitors of IDH1 R132H reductase, primary screen, biochemical, plate reader, single point. Isocitrate dehydrogenase [NADP] cytoplasmic (Homo sapiens), O75874. diaphorase/resazurin fluorescence, 60 min. inhibition, % at 10 µM. 70,000 compounds, 0.18% hits; in the data active = inhibition above about 34%; inconclusive = no clear call, values can overlap the other calls; inactive = below about 11%;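 note: 0% = DMSO and 100% = no enzyme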
Pf Dd2 growth – P. falciparum Dd2 growth inhibitors, primary screen, SYBR Green fluorescence, single dose replicates. activity change, % at 10 µM. 94,000 compounds, 2.3% hits. 72 h; active compounds read low; in the data active = activity change below about -80%; inconclusive = no clear call, values can overlap the other calls
T cruzi growth-2 – T. cruzi intracellular proliferation inhibitors, confirmation, cell-based, NIH3T3 host, beta-gal parasite, luminescence, cherry-pick; T. cruzi beta-gal in NIH3T3, GalScreen luminescence, 90 h; inhibition, % at 8.35 µM; shares compounds with T cruzi growth-1; 5,600 compounds, 72% hits;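 active = mean replicate inhibition above about 95% and at least 55% of replicates individually reaching it, limit read from the data; inconclusive = only one of the two criteria is met; inactive = neither criterion is met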
T cruzi growth-3 – inhibitors of intracellular T. cruzi replication, confirmation, NIH3T3 host cells, beta-gal parasites, cherry-pick, set 2; shares compounds with T cruzi growth-1; T. cruzi beta-gal in NIH3T3, GalScreen luminescence, 90 h; inhibition, % at 2.09 µM; 5,600 compounds, 21% hits;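 active = mean inhibition above about 95%, with at least 55% of replicates also reaching it, limit read from the data; inconclusive = meets just one of the two conditions; inactive = meets neither condition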;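 note: plate controls were neutral control median for no effect and positive control median for full effect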
3T3 cytotox – cytotoxicity in mouse NIH/3T3 fibroblasts, confirmation, cytotoxicity control for T. cruzi proliferation inhibitor project, cell-based, cherry-pick, single point. cytotoxicity (signal decrease), % at 8.35 µM. shares compounds with T cruzi growth-1. NIH/3T3 viability, CellTiter-Glo ATP luminescence, 90 h. 5,600 compounds, 14% hits;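 active = mean signal decrease across replicates above about 35% based on untreated-well scatter, with enough replicates individually passing, limit read from the data; inconclusive = no rule stated though some were filed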;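 note: 0% = median of neutral control wells and 100% = median of positive control wells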
NIH3T3 tox 2 – NIH/3T3 fibroblast cytotoxicity, confirmation, cytotoxicity control, cell-based, cherry-pick, single point, set 2 | shares compounds with T cruzi growth-1 | NIH/3T3 viability, CellTiter-Glo ATP luminescence, 90 h | inhibition, % at 24.9 µM | 5,600 compounds, 56% hits;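 active = mean loss of cell viability signal at or above a set limit, and enough replicates individually reaching it; inconclusive = meets only the mean limit or only the replicate share; inactive = meets neither condition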;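 note: 0% = median of neutral control wells and 100% = median of positive control wells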
Starred values were filed as active, the others as inactive; ? = inconclusive; / = no result shown.

SMILES | GASC1 inh | T cruzi growth-1 | IDH1 R132H inh | Pf Dd2 growth | T cruzi growth-2 | T cruzi growth-3 | 3T3 cytotox | NIH3T3 tox 2
COC(=O)[C@H](Cc1ccc(N=[N+]=[N-])cc1)N1CC2=C[C@H]([C@@H](O)Cc3ccccc3)n3c(=O)n(C)c(=O)n3[C@@H]2[C@@H](C2CC2)O1 | / | / | 0 | / | / | / | / | /
CO[C@H]1CN(C)C(=O)c2cc(NC(=O)NC(C)C)ccc2OC[C@@H](C)N(Cc2ccccn2)C[C@@H]1C | -2 | -12 | 0 | 17 | / | / | / | /
C[C@@H]1CCCCO[C@@H](CN(C)C(=O)Nc2ccc3c(c2)OCO3)[C@H](C)CN([C@H](C)CO)C(=O)c2cc(NC(=O)Nc3ccc(F)cc3)ccc2O1 | 0 | 102* | 0 | -49 | 104* | 84 | -16 | -12
COc1ccccc1-c1ccc2c(c1)O[C@@H](CN(C)C(=O)c1ccncc1)[C@@H](C)CN([C@@H](C)CO)S2(=O)=O | -1 | 108* | 4 | -10 | 96* | 88 | 10 | 25*
Cc1ccc(S(=O)(=O)N(C)C[C@@H]2OCCCC[C@@H](C)Oc3ccc(NS(=O)(=O)c4cccs4)cc3C(=O)N([C@@H](C)CO)C[C@H]2C)cc1 | 8 | 86 | ? | -43 | / | / | / | /
O=C(COc1ccc(S(=O)(=O)N2CCCC2)cc1Cl)Nc1ccccc1 | / | / | 0 | / | / | / | / | /
Cc1noc(C)c1S(=O)(=O)Nc1ccc2c(c1)C(=O)N([C@@H](C)CO)C[C@@H](C)[C@@H](CN(C)C(=O)Nc1ccc(C(F)(F)F)cc1)OCCCC[C@@H](C)O2 | 0 | ? | / | -60 | 96* | 102* | 12 | ?
Cc1cccc(-n2c(SCC(=O)O)nnc2-c2cccs2)c1C | / | / | 1 | / | / | / | / | /
O=C(N/N=C/c1c(O)cc(O)cc1O)c1ccccc1O | / | / | 0 | / | / | / | / | /
C[C@@H]1CN([C@H](C)CO)C(=O)c2cc(NS(=O)(=O)c3ccccc3)ccc2O[C@@H]1CN(C)Cc1ccc(Oc2ccccc2)cc1 | -2 | 47 | 0 | 18 | / | / | / | /
N#C[C@H]1[C@@H](c2ccc(-c3ccc(F)cc3)cc2)[C@H](CO)N1C(=O)Cc1ccccc1 | -1 | ? | / | -7 | 106* | 61 | 17 | 77*
Cc1ccccc1-c1nnc(SCC(=O)Nc2ccc(N3CCOCC3)cc2)o1 | / | / | 0 | / | / | / | / | /
C[C@@H]1CCCCO[C@@H](CN(C)Cc2ccc(C(F)(F)F)cc2)[C@@H](C)CN([C@@H](C)CO)C(=O)c2cc(NC(=O)CCCN(C)C)ccc2O1 | 4 | 100* | 0 | -85* | 105* | 87 | -5 | 102*
C[C@H](CO)N1C[C@H](C)[C@H](CN(C)C(=O)Nc2ccc(C(F)(F)F)cc2)OCCCC[C@H](C)Oc2ccc(NC(=O)Cc3ccccc3)cc2C1=O | -1 | ? | / | -43 | 103* | 102* | 18 | 33*
CC(C)NC(=O)Nc1ccc2c(c1)C(=O)N([C@H](C)CO)C[C@@H](C)[C@H](CN(C)C(=O)Nc1ccc(C(F)(F)F)cc1)OCCCC[C@@H](C)O2 | 0 | 89 | / | -53 | / | / | / | /
CN1c2ccc(-c3ccccc3F)cc2[C@H]2[C@H](CCN2S(=O)(=O)c2ccc(F)cc2)[C@H]1CO | 6 | 102* | / | 11 | 100* | 55 | 25 | 72*
C[C@H](CO)N1C[C@H](C)[C@@H](CN(C)Cc2ccccc2)Oc2cc(C#CC3CC3)ccc2S1(=O)=O | 11 | 128* | 0 | -16 | 97* | 93 | -5 | 105*
O=C(CSC1CC(=O)N(c2ccccc2)C1=O)Nc1ccc(Cl)c(Cl)c1 (stereo unspecified) | / | / | 0 | / | / | / | / | /
C[C@@H]1CCCCO[C@@H](CN(C)Cc2ccc(Cl)c(Cl)c2)[C@H](C)CN([C@@H](C)CO)C(=O)c2cc(NC(=O)Nc3ccc4c(c3)OCO4)ccc2O1 | -1 | 104 | / | -55 | / | / | / | /
O=[N+]([O-])c1ccccc1S(=O)(=O)N1CCN(S(=O)(=O)Cc2ccccc2)CC1 | / | / | -1 | / | / | / | / | /
O=C(Nc1ccc(F)cc1)N1CCCCN2[C@H](CO)[C@@H](c3ccc(C#CC4CC4)cc3)[C@@H]2C1 | -1 | 108* | / | -1 | 112* | 82 | 20 | 104*
CCCC#Cc1ccc2c(c1)O[C@H](CN(C)Cc1ccncc1)[C@@H](C)CN([C@@H](C)CO)S2(=O)=O | 22 | 121* | 1 | -74 | 106* | 101* | 42* | 104*
CC(C)C#Cc1ccc([C@@H]2[C@H](CO)N3CCCCN(S(=O)(=O)Cc4ccccc4)C[C@@H]23)cc1 | -1 | 102* | / | -63 | 104* | 72 | 47* | 105*
Cc1nn(Cc2c(Cl)cccc2Cl)c(C)c1NC(=O)c1noc2c1CC(C(C)(C)C)CC2 (stereo unspecified) | / | / | 0 | / | / | / | / | /
Cc1ccccc1-c1ccc([C@H]2[C@H]3CN(C(=O)Nc4cccc(F)c4)CCCCN3[C@H]2CO)cc1 | 1 | 92 | / | -29 | / | / | / | /
SMILES | GASC1 inh | T cruzi growth-1 | IDH1 R132H inh | Pf Dd2 growth | T cruzi growth-2 | T cruzi growth-3 | 3T3 cytotox | NIH3T3 tox 2
CNC[C@H]1Oc2cc(C#Cc3ccccn3)ccc2S(=O)(=O)N([C@H](C)CO)C[C@H]1C | 1 | 99* | 0 | -22 | 109* | 69 | -8 | 29
C[C@H](CO)N1C[C@H](C)[C@H](CN(C)C(=O)C2CC2)Oc2cc(-c3ccccc3F)ccc2S1(=O)=O | -1 | 109* | -1 | -58 | 70 | 16 | 15 | 64*
N#C[C@H]1[C@@H](c2ccc(C3=CCCCC3)cc2)[C@H](CO)N1C(=O)NC1CCCC1 | 2 | / | / | 15 | / | / | / | /
C[C@H]1CCCCO[C@@H](CN(C)C(=O)Nc2ccc(C(F)(F)F)cc2)[C@@H](C)CN([C@@H](C)CO)C(=O)c2cc(NC(=O)Cc3ccccc3)ccc2O1 | -1 | ? | / | -63 | 107* | 111* | 11 | 24*
CCc1ccccc1N(CC(=O)N1CCC(Cc2ccccc2)CC1)S(C)(=O)=O | / | / | -1 | / | / | / | / | /
CCCC#Cc1cnc2c(c1)C(=O)N([C@@H](C)CO)C[C@@H](C)[C@@H](CN(C)S(=O)(=O)c1cccc(OC)c1)O2 | -1 | 88 | / | 18 | / | / | / | /
